Source: PubChem (several laboratories)
Hsp90 inh: displaces geldanamycin probe from tumor Hsp90; inhibition, % at 30 µM; NCI-N417 lysate Hsp90, Cy3B-geldanamycin FP displacement; hit rate 0.35% among 64,000; P07900;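 active = inhibition above 50%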
E coli WT exp: E. coli BW25113 growth inhibition, expanded screen. OD600 absorbance. growth inhibition, % at 100 µM. hit rate 0.15% among 98,000;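 active = growth inhibition above about 50% at one test dose, limit read from the data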;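 note: growth measured after 20 h incubation at 37 °C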
BAP1 block: inhibitors of human BAP1 deubiquitinase; Q92560; recombinant BAP1, Ub-AMC hydrolysis fluorescence kinetic; stronger effect = lower value; hit rate 0.48% among 72,000; AID 436; calls only at 20 µM;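 active = activity remaining at or below 50% of control, provided the compound also passes the data quality filters; inactive = the rest, including low values that fail the filters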
tolC growth inh: blocks growth of E. coli BW25113 tolC mutant | AID 573 | OD615 | growth inhibition, % at 10 µM (by protocol) | hit rate 2.2% among 65,000;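 active = growth inhibition at or above a cutoff equal to the mean over every tested compound plus 3 SD, cut at about 60% in these data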;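 note: growth measured after 20 h incubation at 37 °C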
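Assay system: tolC-deleted E. coli BW25113. Medium: kanamycin-containing LB broth (50 µg/mL). Dosing: 10 µM final, single dose. Timing: bacterial growth with compound for 20 h at 37 °C. Detection: A615 absorbance measurement. Read-out basis: growth inhibition in percent.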
M1 antagonist: blocks the rat M1 muscarinic receptor response to acetylcholine | B-score at 10 µM | hit rate 3.4% among 64,000 | CHO-M1 cells, Fluo-4 calcium, ACh EC80 antagonist mode; stronger effect = lower value | AID 628 | P08482;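 active = calcium fluorescence response, raw or row-and-column corrected B-score, differing from the plate sample mean either way at a set confidence level, mostly lower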
M1 ag: agonists of M1 muscarinic receptor; hit rate 3% among 64,000; CHO-M1 cells, Fluo-4 calcium fluorescence, agonist mode; stronger effect = higher value; B-score at 10 µM;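 active = fluorescence rise, raw or as B-score row- and column-corrected plate score, outside the 99.7% band of its plate's samples, either direction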
M1 agonist conf: confirmation of rat M1 muscarinic receptor agonists. shares compounds with M1 ag. CHO-M1 cells, Fluo-4 calcium fluorescence, agonist mode; actives lie on both sides. fluorescence change (max-min) at 10 µM. hit rate 19% among 1,700. AID 1488;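 active = fluorescence change differs from the solvent-only DMSO control mean at a set confidence level in both duplicate runs; inconclusive = differs from solvent-only control mean in just one of two runs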;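 note: an EC20 dose of acetylcholine follows compound addition during the same imaging run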
M4 agonist ctr: rat M4 muscarinic agonism, M1 counter-screen; shares compounds with M1 ag; CHO M4/Gqi5 cells, Fluo-4 calcium fluorescence, agonist mode; actives lie on both sides; fluorescence change (max-min) at 10 µM; hit rate 9% among 1,700; AID 1741;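 active = fluorescence change differing from the plate's solvent-only control wells at 99.7% confidence in both duplicates, whether higher or lower; inconclusive = differs from solvent controls in only one of two duplicates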
Target sequence (P08485 whole entry, looked up): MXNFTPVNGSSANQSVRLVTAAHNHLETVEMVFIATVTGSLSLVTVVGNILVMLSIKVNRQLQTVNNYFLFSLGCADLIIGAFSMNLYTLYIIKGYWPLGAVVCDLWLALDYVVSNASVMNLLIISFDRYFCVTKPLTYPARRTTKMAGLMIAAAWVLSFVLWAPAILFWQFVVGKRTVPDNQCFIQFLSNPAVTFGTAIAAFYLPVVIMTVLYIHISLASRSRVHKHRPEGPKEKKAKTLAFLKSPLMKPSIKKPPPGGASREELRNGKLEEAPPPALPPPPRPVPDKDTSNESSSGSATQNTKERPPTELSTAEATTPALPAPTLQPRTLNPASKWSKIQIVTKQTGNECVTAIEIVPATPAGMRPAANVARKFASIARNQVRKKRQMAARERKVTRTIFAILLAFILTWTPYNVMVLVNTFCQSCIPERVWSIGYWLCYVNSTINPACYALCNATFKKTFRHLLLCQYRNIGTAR
Hits are given with their value; - = inactive; ? = inconclusive; . = no result given. This is a sample that favours compounds with a hit; in the whole collection about 5.1% have one here.

SMILES	Hsp90 inh	E coli WT exp	BAP1 block	tolC growth inh	M1 antagonist	M1 ag	M1 agonist conf	M4 agonist ctr
Cc1nnc(SCC(=O)N2c3ccccc3Sc3ccccc32)n1N	-	-	-	-	-	-	.	.
Cc1cccn2c(=O)c3cc(C#N)c(=NC(=O)c4ccncc4)n(CCCOC(C)C)c3nc12	-	-	-	-	-	83	587	511
c1ccc(N2CCN(c3ncnc4sc5c(c34)CCC5)CC2)cc1	-	-	-	-	-	-	.	.
CCOC(=O)c1oc2cccc(O)c2c1CN(Cc1ccccc1)C(C)=O	-	-	-	-	-	2.6	?	-
CC1CCN(C(=O)CSCC(=O)Nc2nc(-c3cccs3)cs2)CC1	-	-	-	-	-	-	.	.
CCOC(=O)Cc1c(C)nc2c(C#N)c[nH]n2c1=O	.	-	.	.	.	.	.	.
CN1CCc2c(sc3c2C(=O)NC(c2ccc(-c4cccc(Cl)c4)o2)N3)C1 (stereo not given)	-	.	-	-	-	14	-	-
CCOC(=O)CSC1=C(C#N)C(c2ccccc2C)C2=C(CCCC2=O)N1 (stereo not given)	-	-	-	-	-	-	.	.
Cc1nc2ccccc2c(=O)n1NCc1cc(Br)cs1	-	-	-	-	-	4.4	-	-
CCc1c(C)nc(Nc2nc(C)c3cc(OC)ccc3n2)[nH]c1=O	-	-	-	-	-	4.1	-	-
COc1ccccc1S(=O)(=O)Cc1ccc(C(=O)N2CCN(c3cccc(Cl)c3)CC2)o1	-	-	-	-	-	9.5	-26	-
CCOC(=O)c1ccc(S(=O)(=O)Nc2cc(C(C)(C)C)no2)cc1	-	-	-	-	-	7.6	-	-
COC(=O)c1ccc2c(=O)n(CCCCCC(=O)N3CCN(c4ccccc4)CC3)c(=O)[nH]c2c1	-	-	-	-	-	11	-	-
CSc1ccc(CN2CCN(Cc3c[nH]c4ccccc34)CC2)cc1	.	.	-	.	.	.	.	.
CC1CCCN(C(=O)CSCC(=O)Nc2nc(-c3cccs3)cs2)C1 (stereo not given)	-	-	-	-	-	6.8	-	-
CCCOc1ccc(C2C(C(=O)OC)=C(C)N(C)C(C)=C2C(=O)OC)cc1	.	.	-	.	.	.	.	.
Cc1ccccc1OCC(O)Cn1c(SC(C)C)nc2c1c(=O)[nH]c(=O)n2C (stereo not given)	-	-	-	-	-	6.9	-	-
COCCn1c(SCC(=O)NCCc2ccccc2)nnc1-c1ccco1	-	-	-	-	-	-	.	.
CCOC(=O)c1c(NC(=O)c2nn(CC)cc2Br)c(C#N)cn1-c1ccccc1	-	-	-	-	-	3.1	-	-
Cc1cccc(N2C(=O)c3cccc4c(N(C)CCO)ccc(c34)C2=O)c1	-	-	-	-	-14	351	1544	1425
COc1ccc(C2N3CC4(C)CN2CC(C)(C3)C4)cc1OC (stereo not given)	.	-	.	-	-	-3.1	-	-65
COc1ccc2[nH]c(=O)c(CN(Cc3ccco3)C(c3nnnn3Cc3ccccc3)C(C)C)cc2c1 (stereo not given)	.	-	.	.	.	.	.	.
O=C(C1CC1(c1ccccc1)c1ccccc1)N1CCOCC1 (stereo not given)	-	-	-	-	-	-2.7	-	-
CN(CC(O)COc1ccc(OCC(O)CN(C)C2CCCCC2)cc1)C1CCCCC1 (stereo not given)	-	-	-	-	-	-	.	.
Cc1ccc(NC(=O)c2sc3ccccc3c2Cl)c([N+](=O)[O-])c1	.	.	-	.	.	.	.	.
SMILES	Hsp90 inh	E coli WT exp	BAP1 block	tolC growth inh	M1 antagonist	M1 ag	M1 agonist conf	M4 agonist ctr
CN(CCO)c1nc(N)c2c(N)nc3c(c2c1C#N)CC(=O)N3C1CCCC1	.	-	.	.	.	.	.	.
COc1ccc(C(=O)N2CCN(c3ccc(C)c(C)c3)CC2)cc1OC	-	-	-	-	-	-2.5	?	-83
O=C(Nc1ccc2nc(-c3ccc(Br)o3)[nH]c2c1)c1cccs1	-	-	-	-	-	-	.	.
O=CN1C(O)C(O)N(C=O)C(O)C1O (stereo not given)	.	.	-	.	.	.	.	.
CC(C)c1ccc(S(=O)(=O)Nc2ccc3oc4c(c3c2)C(=O)CCC4)cc1	.	.	-	.	.	.	.	.
O=C(CSCc1c(F)cccc1Cl)NCc1ccco1	-	-	-	-	-	1.5	-	-
COc1ccc(CCNC(=O)CSc2nnc(CNc3ccc(Cl)cc3)o2)cc1OC	-	-	-	-	-	-2.2	-	-
CC(=O)c1ccc(Cc2cnc(N)s2)cc1	-	-	-	-	-	2.9	-	-
CCC1(C)Cc2ccccc2-c2nc(NCCO)n(-c3ccccc3)c(=O)c21 (stereo not given)	-	.	-	-	-	-	.	.
CCn1nc(NC(=O)c2cccnc2)c2cc3ccccc3nc21	-	-	-	-	-	5	-30	-92
Cc1onc(-c2c(F)cccc2Cl)c1C(=O)NCc1ccco1	-	-	-	-	-	-	.	.
O=Nc1c(O)n(Cc2cccc(Cl)c2)c2ccccc12	.	-	.	.	.	.	.	.
CCOC(=O)c1sc2nc(CC(=O)OC)nc(NCc3ccc(F)cc3)c2c1C	.	-	.	.	.	.	.	.
CCOC(=O)Nc1ccc2c(c1)N(C(=O)CCN1CCN(C)CC1)c1ccccc1S2	.	-	.	.	.	.	.	.
CCOC(=O)N1CCN(C(=O)c2cc(-c3ccc(OCC)cc3)nc3ccccc23)CC1	-	-	-	-	-	8.7	?	-
Oc1ccc(C=Nc2cccc3ncccc23)c(O)c1	-	-	-	-	-	-	.	.
COc1cccc(C2=CC(c3ccccc3)n3ncnc3N2)c1 (stereo not given)	-	-	-	-	-	33	159	148
COC(=O)c1ccc(C(=O)Nc2nc3c(s2)CCc2ccccc2-3)cc1	.	.	-	.	.	.	.	.
Cn1cccc1-c1nc2ccc(NC(=O)c3cccs3)cc2[nH]1	-	-	-	-	-	8.5	?	-
Cc1ccc2c(c1)nnn2C1CCN(S(=O)(=O)c2cccc(S(=O)(=O)N(C)C)c2)CC1	-	-	-	-	-	4.9	?	-
CC1CCCCN1Cc1nc2c(c(=O)n(C)c(=O)n2C)n1CCCc1ccccc1 (stereo not given)	-	.	-	.	-	-	.	.
CCOC(=O)CC(=O)CSc1nc2c(c(C)c1C#N)CCC2	-	-	-	-	-	-2.9	-	-
O=[N+]([O-])c1cc(S(=O)(=O)C(Cl)(Cl)Br)ccc1NC1CCCC1	.	.	-	.	.	.	.	.
COc1cccc(-c2nn3c(-c4cccc(C)c4)nnc3s2)c1	-	-	-	-	-	24	?	-
CCNc1cccc2c1C(=O)N(C)C2=O	-	-	-	-	-	179	928	935
COc1ccc(NC(=O)c2cccs2)cc1OC	-	-	-	-	-	-	.	.
